# Experimental data from ChEMBL document CHEMBL5346890, “Elevated labile iron in castration-resistant prostate cancer is targetable with ferrous iron-activatable antiandrogen therapy” (Eur J Med Chem, 2023).
# Activity calls are given as the source filed them. No cut-off for these calls is given here.
# What was measured:
# PC-3 = test: Antiproliferative activity against androgen receptor negative human PC-3 cells assessed as reduction in cell growth at 5 uM measured upto 6 days by CellTiter-Glo assay; assay type: functional, cell-based; settings: time <= 6.0 day
# How it was run: (§1)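 Cells were seeded at 20,000/well, four replicates per condition, in complete medium with 0.1% DMSO. Compound was added 24 h after seeding at a single concentration of 5 μM (0.2% final DMSO). Viability was read by CellTiter-Glo luminescence (10 min, room temperature, in HBSS) at timepoints up to 144 h (6 days).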
# [1] = Cmax in NSG mouse at 10 mg/kg, ip; assay type: ADME, organism-based; parameters: dose 10 mg/kg, route ip; settings: in vivo
# How it was run: (§2)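 Healthy NSG mice got a single 10 mg/kg intraperitoneal dose. Plasma concentrations of conjugate and released payload were measured over time, with n = 9 or n = 6 mice depending on conjugate. Tmax, Cmax and AUClast (hr•ng/mL) were derived from the plasma profiles.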
# LNCaP/AR [2] = test: Antiproliferative activity against human LNCaP/AR cells assessed as reduction in cell growth measured after 3 days by CellTiter-Glo assay; assay type: functional, cell-based; settings: dose 0.1-25 µM, time 3.0 day
# How it was run: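 LNCaP-AR cells (AR-overexpressing) were seeded at 20,000/well, four replicates, in 0.1% DMSO complete medium. Drug was added 24 h later across 0.1–25 μM (0.2% final DMSO) for three days. Viability was measured by CellTiter-Glo luminescence after 10 min at room temperature.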
# LNCaP C4-2B = test: Antiproliferative activity against androgen receptor positive human LNCaP C4-2B cells assessed as reduction in cell growth at 5 uM measured upto 6 days by CellTiter-Glo assay; assay type: functional, cell-based; settings: time <= 6.0 day; how it was run: as §1
# [3] = Kinetic solubility of compound at pH 7.4 by shake flask assay; assay type: physicochemical; settings: buffer
# How it was run: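 Kinetic solubility of DMSO solutions in phosphate-buffered saline, pH 7.4, by automated miniaturized shake-flask method. Quantitation was by chemiluminescent nitrogen detection.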
# [4] = Tmax in NSG mouse at 10 mg/kg, ip; assay type: ADME, organism-based; settings: in vivo; how it was run: as §2
# LNCaP/AR [5] = test: Antiproliferative activity against human LNCaP/AR cells assessed as reduction in cell growth at 5 uM measured upto 6 days by CellTiter-Glo assay; assay type: functional, cell-based; settings: time <= 6.0 day
# [6] = AUClast in NSG mouse at 10 mg/kg, ip; assay type: ADME, organism-based; parameters: dose 10 mg/kg, route ip; settings: in vivo; how it was run: as §2
# LNCaP [7] = test: Reduction in KLK2 gene expression in human LNCaP cells at 5 uM incubated for 48 hrs by qRT-PCR analysis; assay type: functional, cell-based
# How it was run: (§3)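 Cells were plated in triplicate per condition; drug (0.1% final DMSO) was added after 24 h and left for 48 h. RNA was extracted and 2 μg reverse-transcribed. cDNA was diluted 1:50 and amplified by qPCR with 400 nM primers.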
# [8] = Metabolic stability in human liver microsomes assessed as half life measured upto 60 mins in presence of NADPH by LC/MS/MS analysis; assay type: ADME, Microsome; settings: 1 h
# How it was run: (§4)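 Human liver microsomes at 0.5 mg/mL protein with 1 mM NADPH, sampled at 0, 15, 30 and 60 min, N = 1. Parent disappearance was followed by LC/MS/MS with verapamil as control. CLint = ln(2)*1000/T1/2/protein concentration (mg/mL).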
# [9] = Metabolic stability in human liver microsomes assessed as intrinsic clearance measured upto 60 mins in presence of NADPH by LC/MS/MS analysis; assay type: ADME, Microsome; settings: 1 h; how it was run: as §4
# LNCaP [10] = test: Reduction in KLK3 gene expression in human LNCaP cells at 5 uM incubated for 48 hrs by qRT-PCR analysis; assay type: functional, cell-based; how it was run: as §3
# [11] = Drug concentration in NSG mouse brain at 10 mg/kg, ip measured after 2 hrs; assay type: ADME, organism-based; settings: read-out: Drug uptake
# How it was run: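 Healthy NSG mice were given a single 10 mg/kg intraperitoneal injection. Brains were collected at set timepoints, including 2 h post-dose. Both the intact conjugate and its released antiandrogen payload were measured in brain tissue, with concentrations expressed as ng/g.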
# [12] = Metabolic stability in mouse liver microsomes assessed as half life measured upto 60 mins in presence of NADPH by LC/MS/MS analysis; assay type: ADME, Microsome; settings: 1 h
# [13] = Metabolic stability in mouse liver microsomes assessed as intrinsic clearance measured upto 60 mins in presence of NADPH by LC/MS/MS analysis; assay type: ADME, Microsome; settings: 1 h
SMILES,Activity (PC-3),Cmax [1] [ng/mL],Activity (LNCaP/AR [2]),Activity (LNCaP C4-2B),Kinetic_solubility [3] [µM],Tmax [4] [min],Activity (LNCaP/AR [5]),AUC(0-t) [6] [µg·h/mL],Activity (LNCaP [7]),t1/2 [8] [min],CLH [9] [µL/min/mg],Activity (LNCaP [10]),concentration at 2 h [11] [ng/g],t1/2 [12] [min],CLH [13] [µL/min/mg]
N#Cc1ccc(N2C(=O)C3(CCC3)N(c3ccc(O)cc3)C2=S)cc1C(F)(F)F,inactive,–,–,–,–,–,–,–,–,–,–,–,–,–,–
CN(CCN(C)C(=O)O[C@@H]1CCC[C@]2(C1)OOC1(O2)C2CC3CC(C2)CC1C3)C(=O)Oc1ccc(N2C(=S)N(c3ccc(C#N)c(C(F)(F)F)c3)C(=O)C23CCC3)cc1 (some centres undefined),inactive,346,Dose-Dependent Effect,Active,2.3,30,Active,81.1,Active,53.4,25.9,Active,–,–,–
CNC(=O)c1ccc(N2C(=S)N(c3cnc(C#N)c(C(F)(F)F)c3)C(=O)C23CCC3)cc1F [APALUTAMIDE],inactive,4330,–,–,–,240,–,4490,Active,–,–,Active,808,–,–
N#Cc1ncc(N2C(=O)C3(CCC3)N(c3ccc(OC4CCN(C(=O)O[C@@H]5CCC[C@]6(C5)OOC5(O6)C6CC7CC(C6)CC5C7)CC4)nc3)C2=S)cc1C(F)(F)F (some centres undefined),inactive,641,–,Active,< 0.4,30,Active,158,Active,–,–,Active,–,48.2,28.8
N#Cc1ncc(N2C(=O)C3(CCC3)N(c3ccc(OC4CCNCC4)nc3)C2=S)cc1C(F)(F)F,inactive,–,–,–,–,–,–,–,–,–,–,–,–,–,–
N#Cc1ncc(N2C(=O)C3(CCC3)N(c3ccc(OC4CCN(C(=O)O[C@H]5CCC[C@@]6(C5)OOC5(O6)C6CC7CC(C6)CC5C7)CC4)nc3)C2=S)cc1C(F)(F)F (some centres undefined),–,–,–,–,–,–,–,–,–,–,–,–,–,34.5,40.2
